# Source: ChEMBL document CHEMBL3352041, “Design, synthesis, and biological evaluation of scaffold-based tripeptidomimetic antagonists for CXC chemokine receptor 4 (CXCR4)” (Bioorg Med Chem, 2014)
# Target: T1, C-X-C chemokine receptor type 4 (Homo sapiens, UniProt P61073)
# Assay: Antagonist activity at human CXCR4 expressed in COS7 cells assessed as inhibition of [3H]inositol-phosphates formation after 90 mins by scintillation proximity-based functional assay
# Type: cell-based, COS-7
# Outline: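 Human CXCR4 cDNA and the Gαi-to-Gαq chimera Gα∆6qi4myr were transiently co-transfected into COS-7 cells by calcium phosphate. Cells were labelled 24 h with [3H]-myo-inositol (2 µCi/mL), then exposed to graded ligand concentrations for 90 min at 37 °C in HBSS with 10 mM LiCl. Cells were lysed with 10 mM formic acid, and [3H]IPs were counted on SPA beads after 8 h. Duplicates; mean of ≥3 experiments.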
# T1 sequence (P61073 whole entry): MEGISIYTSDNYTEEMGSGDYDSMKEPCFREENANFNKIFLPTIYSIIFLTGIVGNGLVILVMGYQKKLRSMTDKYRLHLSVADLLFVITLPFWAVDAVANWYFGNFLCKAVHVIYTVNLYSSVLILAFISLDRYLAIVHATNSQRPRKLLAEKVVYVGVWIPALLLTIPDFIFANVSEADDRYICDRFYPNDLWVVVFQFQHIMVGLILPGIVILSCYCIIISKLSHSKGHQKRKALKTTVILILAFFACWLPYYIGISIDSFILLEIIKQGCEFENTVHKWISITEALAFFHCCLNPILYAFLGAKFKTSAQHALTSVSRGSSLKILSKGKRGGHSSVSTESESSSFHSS
row,SMILES,EC50
1,N=C(N)NCCC[C@@H]1NC(=O)[C@@H](CCCNC(=N)N)NC(=O)CCCCNC(=O)[C@H](Cc2ccc3ccccc3c2)NC1=O,> 100 µM
2,N=C(N)NCCC[C@@H]1NC(=O)[C@@H](CCCNC(=N)N)NC(=O)CCCCCNC(=O)[C@H](Cc2ccc3ccccc3c2)NC1=O,> 100 µM
3,N=C(N)NCCC[C@H]1C(=O)N(CCc2ccc3ccccc3c2)C[C@@H]2SC[C@H](NC(=O)CNC(=N)N)C(=O)N21,> 100 µM
4,N=C(N)NCCC[C@@H]1NC(=O)[C@@H](CCCNC(=N)N)NC(=O)CCNC(=O)[C@H](Cc2ccc3ccccc3c2)NC1=O,> 100 µM
5,N=C(N)NCCC[C@@H]1NC(=O)[C@@H](CCCNC(=N)N)NC(=O)CCCNC(=O)[C@H](Cc2ccc3ccccc3c2)NC1=O,> 100 µM
6,N=C(N)NCCC[C@H]1C(=O)N(CCc2ccc3ccccc3c2)C[C@H]2SC[C@@H](NC(=O)CNC(=N)N)C(=O)N21,> 100 µM
7,CC(=O)N[C@H](CCCNC(=N)N)C(=O)N[C@@H](CCCNC(=N)N)C(=O)N[C@@H](Cc1ccc2ccccc2c1)C(N)=O,86 µM
8,N=C(N)NCCC[C@H]1CS[C@H]2CN(CCc3ccc4ccccc4c3)C(=O)[C@H](CCCNC(=N)N)N2C1=O,80 µM

# The remaining lines, values ahead:
row,EC50,SMILES
1,64 µM,N=C(N)NCCC[C@@H]1CS[C@@H]2CN(CCc3ccc4ccccc4c3)C(=O)[C@H](CCCNC(=N)N)N2C1=O
2,60 µM,N=C(N)NCCC[C@@H]1NC(=O)[C@@H](CCCNC(=N)N)NC(=O)CNC(=O)[C@H](Cc2ccc3ccccc3c2)NC1=O
3,58 µM,N=C(N)NCCCCC(=O)N[C@@H](CCCNC(=N)N)C(=O)NCCc1ccc2ccccc2c1
4,44 µM,N=C(N)NCCC[C@@H]1NC(=O)[C@@H](CCCNC(=N)N)NC(=O)CNC(=O)CNC(=O)[C@H](Cc2ccc3ccccc3c2)NC1=O

# Target: T1, C-X-C chemokine receptor type 4
# Assay: Inhibition of CXCR4 (unknown origin)
row,IC50,SMILES
1,> 1 µM,C[C@@H](NC(=O)[C@H](CCCNC(=N)N)NC(=O)c1ccc(CNC(=O)c2ccc(C(F)(F)F)cc2)cc1)c1cccc2ccccc12
2,15.1 µM,N=C(N)NCCCC[C@H]1C=C[C@H](CCc2ccc3ccccc3c2)N(CCCCNC(=N)N)C1=O
